The values that follow come from ChEMBL document CHEMBL5154715, “Phenolic Lipids Derived from Cashew Nut Shell Liquid to Treat Metabolic Diseases” (J Med Chem, 2022).

Molecules are shown by their SMILES. The source made the active and inactive calls. No cut-off for these calls is given here.

Data set [1] has as its target T1, Peroxisome proliferator-activated receptor gamma (Homo sapiens) (UniProt P37231).
T1 sequence (whole entry): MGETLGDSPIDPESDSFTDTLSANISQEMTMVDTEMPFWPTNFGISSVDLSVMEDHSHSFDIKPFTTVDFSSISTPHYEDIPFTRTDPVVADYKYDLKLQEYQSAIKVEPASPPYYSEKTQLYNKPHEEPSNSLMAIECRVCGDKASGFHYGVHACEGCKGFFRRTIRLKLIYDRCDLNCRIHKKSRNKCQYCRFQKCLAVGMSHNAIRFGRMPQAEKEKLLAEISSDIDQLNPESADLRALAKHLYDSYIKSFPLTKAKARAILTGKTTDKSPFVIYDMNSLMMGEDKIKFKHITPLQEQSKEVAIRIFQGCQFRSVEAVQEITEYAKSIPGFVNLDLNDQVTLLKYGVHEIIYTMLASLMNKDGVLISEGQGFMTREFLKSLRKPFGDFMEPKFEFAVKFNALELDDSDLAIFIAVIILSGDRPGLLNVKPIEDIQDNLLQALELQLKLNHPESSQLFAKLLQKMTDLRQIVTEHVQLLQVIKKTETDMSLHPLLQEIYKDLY
In words: Agonist activity at human PPARgamma expressed in HEK293 cells assessed as maximal activity by luciferase/beta-galactosidase reporter gene assay relative to rosiglitazone. It is filed as cell-based. A digest of the protocol:
(§1)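 HEK293 cells in charcoal-stripped FBS, calcium phosphate co-transfected with GAL4-hPPAR LBD fusion, UAS-luciferase and β-galactosidase. Ligand added 6–8 h post transfection, full dose–response, harvested 14–16 h later. Luciferase normalized to β-galactosidase.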

A short description of data set [2]: Metabolic stability in C57BL/6 mouse liver microsomes assessed as parent compound remaining incubated for 120 mins. As to conditions: read-out: Stability. It counts as ADME, Microsome.
The subject of data set [3] is Danio rerio. In words: In vivo agonist activity at human GFP-tagged PPARalpha in transgenic zebrafish assessed as increase in GFP expression in brain at 8.9 uM measured after 14 hrs by microscopy.
Data set [4] addresses T1, Peroxisome proliferator-activated receptor gamma (Homo sapiens). In words: Stabilization of human PPARgamma LBD assessed as change in melting temperature at 50 uM by thermal shift assay.
Data set [5] has the same target. In words: Agonist activity at human PPARgamma transfected in HEK293 cells assessed as relative luciferase unit at 50 uM measured after 16 hrs by luciferase reporter gene assay. It counts as cell-based. As to conditions: filed as agonist. The method, boiled down: (§2)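 GAL4-hPPAR (α or γ) plus UAS-luciferase and β-galactosidase transiently co-transfected into HEK293 cells, then treated with 50 μM compound for 16 h. RLU = luciferase/β-galactosidase × time, vehicle (DMSO) set to 1. Mean ± SD, N = 3; one-way ANOVA with Holm–Šidák vs vehicle.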

Data set [6] deals with T2, Peroxisome proliferator-activated receptor alpha (Homo sapiens, UniProt Q07869).
T2 sequence (Q07869 whole entry): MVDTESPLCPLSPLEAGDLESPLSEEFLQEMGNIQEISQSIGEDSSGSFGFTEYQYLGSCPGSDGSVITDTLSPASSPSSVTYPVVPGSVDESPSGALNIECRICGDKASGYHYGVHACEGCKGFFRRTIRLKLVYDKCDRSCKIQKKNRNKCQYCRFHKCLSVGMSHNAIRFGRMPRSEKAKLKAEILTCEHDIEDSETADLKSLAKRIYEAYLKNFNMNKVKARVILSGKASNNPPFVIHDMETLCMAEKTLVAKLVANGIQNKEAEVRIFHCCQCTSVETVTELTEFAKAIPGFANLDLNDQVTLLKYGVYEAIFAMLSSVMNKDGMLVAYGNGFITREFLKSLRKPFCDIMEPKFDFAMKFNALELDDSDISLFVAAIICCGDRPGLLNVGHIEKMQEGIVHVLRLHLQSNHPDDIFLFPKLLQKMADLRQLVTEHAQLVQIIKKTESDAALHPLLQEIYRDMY
In words: Agonist activity at human PPARalpha expressed in HEK293 cells by luciferase/beta-galactosidase reporter gene assay. It counts as cell-based. A digest of the protocol:
as §1

A short description of data set [7]: Metabolic stability in C57BL/6 mouse liver microsomes assessed as half life. It is filed as ADME, Microsome. The note with it: time 2 min.
Data set [8] concerns the target T3, Peroxisome proliferator-activated receptor delta (Homo sapiens) (UniProt Q03181).
T3 sequence (whole entry): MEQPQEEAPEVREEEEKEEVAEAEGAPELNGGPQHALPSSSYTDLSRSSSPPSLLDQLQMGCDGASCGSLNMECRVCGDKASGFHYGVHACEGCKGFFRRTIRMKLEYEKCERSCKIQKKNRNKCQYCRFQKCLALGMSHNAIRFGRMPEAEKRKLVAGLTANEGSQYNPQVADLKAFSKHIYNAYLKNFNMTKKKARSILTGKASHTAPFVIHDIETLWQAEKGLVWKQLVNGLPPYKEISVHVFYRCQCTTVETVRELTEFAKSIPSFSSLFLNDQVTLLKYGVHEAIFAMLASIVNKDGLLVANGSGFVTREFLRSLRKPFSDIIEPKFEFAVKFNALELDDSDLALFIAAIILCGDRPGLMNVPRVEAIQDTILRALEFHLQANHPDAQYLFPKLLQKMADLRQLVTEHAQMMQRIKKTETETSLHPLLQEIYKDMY
In words: Stabilization of human PPARdelta LBD assessed as change in melting temperature at 50 uM by thermal shift assay.

Data set [9] concerns the target T4, Peroxisome proliferator-activated receptor alpha (Homo sapiens) (UniProt Q07869).
T4 sequence (whole entry): T2 sequence (Q07869 whole entry)
In words: Agonist activity at human PPARalpha expressed in HEK293 cells assessed as maximal activity by luciferase/beta-galactosidase reporter gene assay relative to GW7647. It counts as cell-based. A digest of the protocol: as §1

The target in data set [10] is T4, Peroxisome proliferator-activated receptor alpha (Homo sapiens). In words: Stabilization of human PPARalpha LBD assessed as change in melting temperature at 25 uM by thermal shift assay. The method, boiled down:
(§3)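 Purified hPPAR LBD at 1 mg/mL (∼25 μM) with ligand (α-LBD at 25 μM; γ- and δ-LBD at 50 μM). Static light scattering at 473 nm from 25 to 70 °C in 0.5 °C steps, 1 °C/min. Tm from four-parameter fit; ΔTm relative to DMSO; mean ± SEM, N = 3.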

The target in data set [11] is T5, Peroxisome proliferator-activated receptor gamma (Homo sapiens, UniProt P37231).
T5 sequence (P37231 whole entry): T1 sequence (whole entry)
In words: Agonist activity at human PPARgamma expressed in HEK293 cells by luciferase/beta-galactosidase reporter gene assay. It is filed as cell-based. The method, boiled down:
as §1

Data set [12] has as its target T6, Peroxisome proliferator-activated receptor gamma (Mus musculus) (UniProt P37238).
T6 sequence (whole entry): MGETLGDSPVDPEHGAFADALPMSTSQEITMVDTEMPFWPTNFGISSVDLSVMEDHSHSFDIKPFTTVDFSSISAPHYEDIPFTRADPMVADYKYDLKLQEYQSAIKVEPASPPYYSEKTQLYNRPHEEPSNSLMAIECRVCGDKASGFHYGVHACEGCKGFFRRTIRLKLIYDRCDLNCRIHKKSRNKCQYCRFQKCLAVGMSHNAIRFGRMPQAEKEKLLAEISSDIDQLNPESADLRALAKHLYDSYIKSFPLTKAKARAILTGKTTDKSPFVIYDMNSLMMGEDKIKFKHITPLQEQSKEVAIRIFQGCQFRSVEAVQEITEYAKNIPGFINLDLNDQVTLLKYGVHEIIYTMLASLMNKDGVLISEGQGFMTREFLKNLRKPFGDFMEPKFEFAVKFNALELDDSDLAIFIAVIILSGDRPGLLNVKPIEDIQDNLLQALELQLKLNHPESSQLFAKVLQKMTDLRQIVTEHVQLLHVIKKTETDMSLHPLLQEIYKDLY
In words: Agonist activity at human PPARgamma in mouse 3T3-L1 cells assessed as induction of adipogenic differentiation at 25 uM measured after 11 days by Oil Red O staining analysis. It counts as cell-based. The note with it: filed as agonist, time 11.0 day. A digest of the protocol:
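3T3-L1 cells differentiated for 11 days (IBMX/dexamethasone/insulin induction, then insulin, then maintenance medium) with 25 μM compound or 10 μM rosiglitazone from day 0. Cells formalin-fixed and stained with 0.6% Oil Red O. Lipid quantified spectrophotometrically after dye extraction.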

Data set [13] deals with T4, Peroxisome proliferator-activated receptor alpha (Homo sapiens). In words: Agonist activity at human PPARalpha transfected in HEK293 cells assessed as relative luciferase unit at 50 uM measured after 16 hrs by luciferase reporter gene assay. It is filed as cell-based. As to conditions: filed as agonist. A digest of the protocol: as §2
For data set [14], the target named is T7, Peroxisome proliferator-activated receptor alpha (Mus musculus) (UniProt P23204).
T7 sequence (whole entry): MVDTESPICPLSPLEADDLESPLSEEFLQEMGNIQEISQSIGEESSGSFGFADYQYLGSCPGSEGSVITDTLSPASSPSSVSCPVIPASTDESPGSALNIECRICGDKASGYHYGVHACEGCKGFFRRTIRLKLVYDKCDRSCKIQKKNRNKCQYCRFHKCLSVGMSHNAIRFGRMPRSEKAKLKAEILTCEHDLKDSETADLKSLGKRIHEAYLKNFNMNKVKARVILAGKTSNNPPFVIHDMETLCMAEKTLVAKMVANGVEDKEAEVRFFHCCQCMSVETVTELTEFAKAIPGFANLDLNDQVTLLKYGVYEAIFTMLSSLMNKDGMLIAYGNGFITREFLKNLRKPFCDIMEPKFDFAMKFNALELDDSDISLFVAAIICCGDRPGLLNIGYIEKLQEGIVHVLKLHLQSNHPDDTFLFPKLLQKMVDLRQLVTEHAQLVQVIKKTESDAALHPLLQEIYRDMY
In words: Agonist activity at human PPARalpha in mouse hepatocytes assessed as induction of Pdk4 mRNA expression at 50 uM incubated for 16 hrs by quantitative real-time PCR analysis. As to conditions: Hepatocyte, filed as agonist. It counts as cell-based. A digest of the protocol: (§4)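 Collagenase-perfused mouse primary hepatocytes from WT mice, plated 2 h in attachment medium, overnight in M199 with 5% charcoal-stripped FBS and 1 nM insulin. Treated next day in serum-free M199 with 50 μM compound for 16 h. RNA qPCR (SYBR Green), comparative Ct method.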

The target of data set [15] is T3, Peroxisome proliferator-activated receptor delta (Homo sapiens). As to conditions: HEK293, filed as agonist.
A further data set relates to HEK293. In words: Cytotoxicity against HEK293 cells at 25 uM by MTT assay. It counts as toxicity, cell-based. The note with it: human, hek293, 264 h, time 11 day. A digest of the protocol: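 MTT assay in HEK293 cells with compounds dosed at 25 μM.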
The target of data set [16] is T7, Peroxisome proliferator-activated receptor alpha (Mus musculus). In words: Agonist activity at human PPARalpha in mouse hepatocytes assessed as induction of fabp1 mRNA expression at 50 uM incubated for 16 hrs by quantitative real-time PCR analysis. It counts as cell-based. The note with it: Hepatocyte, filed as agonist. The method, boiled down:
as §4

The test system of a further data set is Hepatocyte. In words: Cytotoxicity against mouse primary hepatocytes at 25 uM by MTT assay. It is filed as toxicity, cell-based. As to conditions: 264 h, time 11 day.
The target in data set [17] is T7, Peroxisome proliferator-activated receptor alpha (Mus musculus). In words: Agonist activity at human PPARalpha in mouse hepatocytes assessed as induction of Fgf21 mRNA expression at 50 uM incubated for 16 hrs by quantitative real-time PCR analysis. It is filed as cell-based. As to conditions: Hepatocyte, filed as agonist. The method, boiled down:
as §4

In data set [18] the target is T3, Peroxisome proliferator-activated receptor delta (Homo sapiens). In words: Stabilization of human PPARdelta LBD assessed as change in melting temperature at 50 uM by thermal shift assay. A digest of the protocol: as §3
The target in data set [19] is T1, Peroxisome proliferator-activated receptor gamma (Homo sapiens). As to conditions: dose 50.0 µM.
Data set [20] deals with Danio rerio. In words: In vivo agonist activity at human GFP-tagged PPARgamma in transgenic zebrafish assessed as increase in GFP expression in tail bud at 0.1 uM measured after 14 hrs by microscopy.

With `CCCCCCCCCCCCCCCc1cccc(OC(C)(C)C(=O)OCC)c1`, the figures for the Emax in data set [1] and in data set [9] were 30% and 5%, respectively. Besides, in [2], the remaining at 2 h was 78%. Besides, the outcome (with Danio rerio [3]; in data set [5]; in data set [12]; in [13]) was Active. Moreover, the ΔTm in data set [4] was found to be 0.2 °C; in data set [8] it was 0.5 °C; in data set [10], 0.6 °C. Besides, the EC50 in [6] is 8.9 µM; in data set [11] it was 3.9 µM. The half-life in [7] was found to be 5.58 h.
Consider `CCCCCCCCCCCCCCCc1cccc(OCC(=O)O)c1`, for which the Emax in [1] (filed as agonist) is above 90%; in data set [9], 30%. Further, the outcome in data set [5], in data set [14], in data set [16], in data set [17] and in data set [13] was Active. The EC50 in data set [6] was 1.1 µM; in data set [15], 10 µM; in [11], 3.7 µM. In addition, the results for the Activity entry in the data set with HEK293 and with Hepatocyte were “Toxic” and “Non-Toxic”, respectively.
Turning to `O=C(O)COc1ccc(SCC=C(c2ccc(Br)cc2)c2ccc(Br)cc2)cc1Cl`, the ΔTm in data set [18] came out at 7.7 °C.
Take `CN(CCOc1ccc(CC2SC(=O)NC2=O)cc1)c1ccccn1` (centres undefined): the ΔTm in data set [19] and in data set [4] was 5 °C each time. In the data set on Danio rerio [20], the result was Active.
